Consider four molecules from publication PMC12780024 (Nature Communications, 2025).

Broadly, the Kd is the concentration at which binding is half-saturated.

Square brackets hold non-standard residues; d marks the D form. Ends that are not written are not given here. Hyp = O=C(O)[C@@H]1C[C@@H](O)CN1

For one test, the system named is Arabidopsis leaves. Kind of test: Time-resolved stomatal conductance. It counts as in vivo, Arabidopsis thaliana. Put shortly:
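Plants grown in short days (10/14 h) at 22 °C. Detached leaves equilibrated in an LI-6800 chamber until gsw was stable, then given 2 µM ABA. Chamber settings: 200 µmol m−2 s−1 light (90% red, 10% blue), 22 °C, 75% RH, 400 ppm CO2, […]. Time-resolved gsw reported as mean ± s.d. of at least three biological replicates.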

The next test has as its system SRK2E. As to the kind of experiment: Protein mobility shift assay. It counts as cell-based, Arabidopsis thaliana. To be noted: wild type protoplasts, 1 μM, 30 min, Phos-Tag; diminished by phosphatase. The method, boiled down: (§1)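 Mesophyll protoplasts (6 × 10^4) transfected with 10 µg 35S::kinase-GFP plasmid and kept 18 h at 21 °C in W5 under continuous light. Treated with 1 µM peptide or ABA for up to 30 min, frozen, ground and lysed (Tris pH 7.5 buffer). Cleared lysate run on Phos-Tag SDS-PAGE and blotted with anti-GFP; tubulin as internal control. For dephosphorylation, lysate incubated with λ-phosphatase at 30 °C for 30 min, with or without NaF/NaVO3 inhibitors.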

The test system of test [1] is stomata (guard cells) of Arabidopsis leaves. Kind of test: Stomatal aperture measurement. It counts as cell-based, Arabidopsis thaliana. Put shortly: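 Abaxial epidermis peeled from leaves of 3–4-week-old plants. Pore width and length measured by light microscopy and expressed as W/L ratio. n = 15 per time point, at least three independent experiments.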
For the next test, the system named is SRK2D. As to the kind of experiment: Protein mobility shift assay. Type of test: cell-based, Arabidopsis thaliana. Conditions: wild type protoplasts, 1 μM, 30 min, Phos-Tag; diminished by phosphatase. Put shortly: as §1
For test [2] the following is noted: cited from earlier work.
Test [3] concerns H2O2 accumulation in rosette leaves. As to the kind of experiment: DAB staining of H2O2 in leaves. Conditions: 2 h. It counts as in vivo, Arabidopsis thaliana. The method, boiled down:
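Four-week-old rosette leaves treated 2 h with test peptide (100 µM) or hormone control (1 µM), then immersed in freshly prepared 100 µg/ml DAB in the dark for 8 h. Fixed and bleached in ethanol/acetic acid/glycerol (3:1:1), rinsed with distilled water, and photographed on a white background for H2O2 staining.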

For test [4], the target named is GHR1 extracellular domain. As to the kind of experiment: Isothermal titration calorimetry. It counts as binding, Arabidopsis thaliana. To be noted: read-out: dissociation constant (Kd); ITC, MicroCal ITC200, 37 °C, 1 mM CLE5p into 0.1 mM GST-GHR1, 20 mM Tris-HCl pH 7.5, 25 mM NaCl, 5% glycerol; One Set of Sites; ± fitting errors; repeated twice. Put shortly: (§2)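 Recombinant GST-fused receptor protein, gel-filtered into titration buffer, titrated at 37 °C with sequential injections of test peptide at 180 s intervals. Cell stirred at 800 rpm, reference power 5 µcal/s. GST alone served as negative control. Data fitted to a one-set-of-sites model to give Kd, stoichiometry N, ΔG, ΔH and -TΔS.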
Background: ITC needs no label: the signal is the heat of the interaction.

Test [5] relates to Arabidopsis seedlings (primary root). Kind of test: Primary root growth inhibition / LRR-RLK screening. It counts as in vivo, Arabidopsis thaliana. Conditions: 0.75 µM CLE5p. The method, boiled down: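 Arabidopsis lrr-rlk mutant seedlings were germinated on 1/2MS agar for 3 days. They were then transferred to 1/2MS agar containing 0.75 µM test peptide. Primary root length was measured after 3 days of peptide treatment.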

The target of test [6] is BAM1 extracellular domain. Kind of test: Isothermal titration calorimetry. It counts as binding, Arabidopsis thaliana. To be noted: read-out: dissociation constant (Kd); ITC, MicroCal ITC200, 37 °C, 1 mM CLE5p into 0.1 mM GST-BAM1, 20 mM Tris-HCl pH 7.5, 25 mM NaCl, 5% glycerol; One Set of Sites; ± fitting errors; repeated twice. The method, boiled down:
as §2

Test [7] concerns the target T1, GST-BAM1 (LRR repeats of BARELY ANY MERISTEM 1, N-terminal GST fusion) (Arabidopsis thaliana).
T1 sequence (O49545 whole entry, looked up): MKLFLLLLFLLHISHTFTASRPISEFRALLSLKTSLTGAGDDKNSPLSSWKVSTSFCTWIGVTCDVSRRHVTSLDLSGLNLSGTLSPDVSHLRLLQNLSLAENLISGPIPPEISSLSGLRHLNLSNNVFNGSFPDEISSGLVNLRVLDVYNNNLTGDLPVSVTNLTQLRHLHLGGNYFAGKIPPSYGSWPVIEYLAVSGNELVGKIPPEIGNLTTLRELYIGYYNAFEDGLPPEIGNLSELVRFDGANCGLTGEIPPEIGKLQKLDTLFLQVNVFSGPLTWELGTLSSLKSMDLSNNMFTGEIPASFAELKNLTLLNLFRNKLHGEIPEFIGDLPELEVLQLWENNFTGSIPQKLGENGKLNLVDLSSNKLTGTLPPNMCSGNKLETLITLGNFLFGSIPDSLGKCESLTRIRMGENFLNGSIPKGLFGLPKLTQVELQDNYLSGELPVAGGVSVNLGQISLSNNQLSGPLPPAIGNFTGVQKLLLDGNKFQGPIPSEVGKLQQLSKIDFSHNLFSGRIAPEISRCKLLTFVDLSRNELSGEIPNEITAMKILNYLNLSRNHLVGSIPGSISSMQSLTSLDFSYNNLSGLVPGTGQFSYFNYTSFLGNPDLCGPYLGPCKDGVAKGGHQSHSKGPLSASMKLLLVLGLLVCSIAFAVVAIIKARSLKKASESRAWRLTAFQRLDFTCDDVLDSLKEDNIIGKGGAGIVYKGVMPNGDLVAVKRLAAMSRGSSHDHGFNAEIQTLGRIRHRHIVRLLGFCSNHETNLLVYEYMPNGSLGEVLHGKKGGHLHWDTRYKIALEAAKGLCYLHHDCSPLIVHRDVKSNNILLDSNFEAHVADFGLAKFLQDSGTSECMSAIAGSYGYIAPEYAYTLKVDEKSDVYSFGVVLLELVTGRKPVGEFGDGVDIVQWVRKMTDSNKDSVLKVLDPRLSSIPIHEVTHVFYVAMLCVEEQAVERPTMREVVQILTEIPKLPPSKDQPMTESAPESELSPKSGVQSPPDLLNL
Kind of test: ITC.

In test [8] the target is T2, GST-GHR1 (LRR repeats of GUARD CELL HYDROGEN PEROXIDE-… 1, N-terminal GST fusion) (Arabidopsis thaliana).
T2 sequence (C0LGQ9 whole entry, looked up): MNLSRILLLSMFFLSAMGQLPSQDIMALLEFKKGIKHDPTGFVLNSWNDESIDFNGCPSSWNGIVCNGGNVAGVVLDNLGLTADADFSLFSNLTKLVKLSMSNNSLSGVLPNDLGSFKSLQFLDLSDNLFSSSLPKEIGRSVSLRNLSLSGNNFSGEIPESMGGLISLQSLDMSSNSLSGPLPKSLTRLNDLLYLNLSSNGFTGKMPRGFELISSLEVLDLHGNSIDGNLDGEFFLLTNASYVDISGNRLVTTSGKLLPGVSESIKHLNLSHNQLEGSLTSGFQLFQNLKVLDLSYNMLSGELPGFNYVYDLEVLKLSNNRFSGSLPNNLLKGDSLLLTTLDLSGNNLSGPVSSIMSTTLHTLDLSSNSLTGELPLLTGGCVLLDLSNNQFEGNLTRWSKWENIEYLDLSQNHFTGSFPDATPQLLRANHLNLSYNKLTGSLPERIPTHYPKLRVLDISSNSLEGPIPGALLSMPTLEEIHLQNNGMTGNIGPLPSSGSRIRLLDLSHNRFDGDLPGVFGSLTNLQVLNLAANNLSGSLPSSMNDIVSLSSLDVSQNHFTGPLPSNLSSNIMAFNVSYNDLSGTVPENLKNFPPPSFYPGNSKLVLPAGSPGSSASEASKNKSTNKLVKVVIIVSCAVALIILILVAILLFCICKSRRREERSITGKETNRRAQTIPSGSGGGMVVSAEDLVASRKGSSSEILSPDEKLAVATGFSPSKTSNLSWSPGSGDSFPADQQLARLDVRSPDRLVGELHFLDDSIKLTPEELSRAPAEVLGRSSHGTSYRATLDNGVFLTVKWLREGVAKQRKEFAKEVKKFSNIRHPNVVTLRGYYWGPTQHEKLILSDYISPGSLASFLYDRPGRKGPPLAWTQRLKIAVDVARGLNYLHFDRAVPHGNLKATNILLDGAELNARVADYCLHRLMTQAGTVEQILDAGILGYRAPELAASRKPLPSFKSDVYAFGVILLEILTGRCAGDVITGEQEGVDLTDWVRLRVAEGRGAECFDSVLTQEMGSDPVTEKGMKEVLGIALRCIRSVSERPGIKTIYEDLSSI
As to the kind of experiment: ITC.

For the molecule `CC1=CC(=O)CC(C)(C)[C@@]1(O)/C=C/C(C)=C\C(=O)O` [ABA, abscisic acid], the “stomatal conductance response to ABA” value in the test with Arabidopsis leaves (35S::SRK2E(Triple A)/srk2e leaves, 2 µM ABA) is “insensitive to the ABA treatment”; in the test with Arabidopsis leaves (35S::SRK2E/srk2e leaves, 2 µM ABA, compared to srk2e), “decreased rapidly”; in the test with Arabidopsis leaves (bam1-3, ghr1, bam1-3ghr1 leaves, 2 µM ABA), “insensitive to the ABA-induced reduction of stomatal conductance”; in the test on Arabidopsis leaves (cle5-1 leaves, 2 μM ABA), “insensitive to ABA treatment”; in the test with Arabidopsis leaves (pGC1::CLE5/cle5-1 leaves (stomata-specific CLE5), 2 μM ABA) it was “sufficient to elicit ABA-induced stomatal closure”; in the test on Arabidopsis leaves (wild type and pCLE5::CLE5/cle5-1 leaves, 2 μM ABA), “began to close their stomata promptly after ABA application”. Moreover, the “SRK2E-GFP mobility shift (phosphorylation)” value in the test with SRK2E is given as “a distinct band shift was detected”. The stomatal closure entry is listed as “failed to induce stomatal closure” in test [1] (cle5-1 and bam1-3ghr1 leaves, 2 µM ABA, 30 min); “induce rapid stomatal closure” in test [2]. Besides, the “SRK2D-GFP mobility shift (phosphorylation)” value in the test with SRK2D was “a distinct band shift was detected”. Also, in test [3] (1 µM ABA), the “H2O2 accumulation (DAB staining)” value is listed as “induced H2O2 accumulation”.

For “CLE5p: mature CLE5 dodecapeptide, hydroxyproline at residues 4 and 7, non-arabinosylated (RVS[Hyp]GG[Hyp]DPQHH)”, the Kd is 7.39 µM in test [4] and 2.52 µM in [6]. The “root growth inhibition, in words” value is “Neither single bam1-3 and ghr1 nor double bam1-3ghr1 mutants showed significant growth defects” in test [5] (bam1-3, ghr1, bam1-3ghr1 seedlings); “sensitive to the CLE5p-induced root growth inhibition” in [5] (bam3 and wild type seedlings). Also, the stomatal closure entry in test [1] (rbohDrbohF double mutant leaves) is “induced stomatal closure”. Also, in test [3] (100 µM CLE5p, detached leaves), the “H2O2 accumulation (DAB staining)” value is recorded as “no hydrogen peroxide (H2O2) accumulation”.

As for “CLE25p: root-derived CLE peptide transported from roots to leaves (RKVPNGPDPIHN; ends and bridges not checked; UniProt Q8LFL4 58-69, looked up)”, the drought stress response entry in test [2] (root-derived, transported from roots to leaves) is “promotes drought stress resistance by stimulating ABA biosynthesis”.

RVS[Hyp]GG[Hyp]DPQHH [CLE5 dodecapeptide (CLE5p)]: the dissociation constant Kd in [7] was 2.52 µM; in test [8], 7.39 µM.
